# The full list was thinned out, with hits kept by preference.
# L major viab: Leishmania major promastigote growth inhibition; Leishmania major promastigotes, resazurin fluorescence viability; inhibition, % at 10 µM; 200,000 tested, 9% active; AID 1063; in the data active = inhibition above about 50%;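 also: promastigotes grown with compound for 44 hours at 28 °C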
# PolyA inh: inhibitors of polyadenylation in S. cerevisiae. S. cerevisiae SKY197-pL101 polyadenylation reporter, beta-gal luminescence; efflux-impaired pdr1/pdr3 knockout yeast; score 100 = 6 SD above DMSO. activity score, % at 12 µM. 300,000 tested, 0.02% active;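 active = lowest replicate activity score at least 50, where 100 means six control SD above control mean; inconclusive = lowest score under 50 but half or more replicates reach 50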;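 also: yeast exposed to compound for 9 h at 30 °C; higher score means more reporter readthrough which indicates perturbed polyadenylation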
# T cruzi inh: T. cruzi replication inhibition | T. cruzi beta-gal in NIH3T3, luminescence, 90 h | AID 1885 | 300,000 tested, 1.4% active | inhibition, % (test concentration not listed);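 active = mean inhibition across valid replicates above about 55%, limit read from the data; inconclusive = mean below that limit but half or more replicates reach it; inactive = mean below it, under half of replicates reach it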;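 also: signal also drops with host cell toxicity which is not excluded here; 0% = plate median of DMSO wells and 100% = zero luminescence signal; higher percent means less beta-gal luminescence so fewer parasites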
#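 System: mouse NIH/3T3 fibroblasts infected with β-gal-expressing T. cruzi Tulahuen C4 / Input: NIH/3T3 cells, 5,000 per well / Buffer or medium: Low-serum DMEM with 2% FBS / Probe or stimulus: 5000 reporter trypomastigotes per well / Schedule: ≥90 h infection period, 3 h prior cell attachment / Measured by: GalScreen luminescence, 60 min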
# NALP1 yeast inh: inhibitors of NALP1 inflammasome in yeast; S. cerevisiae NALP1/ASC/caspase-1 growth, X-gal OD620, 72 h; inhibition, % at 10 µM; AID 2071; 280,000 tested, 0.61% active; in the data active = inhibition mostly above about 24%, no sharp cut-off; inactive = mostly below about 32%
# NLRP3 yeast inh: blocks the NALP3 inflammasome reconstituted in yeast | Yeast reconstituted NLRP3/ASC/caspase-1, beta-gal luminescence, 24 h | 330,000 tested, 0.39% active | inhibition, % at 10 µM;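 active = inhibition of 50% or more; inactive = inhibition below 50%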;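 also: plate controls were induced DMSO wells for no effect and uninduced yeast grown without galactose for full effect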
# Calb FLC: affects C. albicans growth with fluconazole; C. albicans CaCi-2 + fluconazole, Alamar Blue growth, 48 h; growth inhibition, % (concentration not given with the values); 300,000 tested, 0.57% active; AID 1979;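 active = growth inhibition above about 58% in most replicates, limit read from the data, passing the limit was not always enough; inconclusive = exactly half the replicates above a set limit; inactive = most replicates below a set limit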;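 also: all wells also contain fluconazole at 8 µg/ml as a sub-toxic cotreatment; 0% = median of DMSO wells and 100% = median of geldanamycin control wells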
# * marks the source's active call; other numbers are inactive results; ? = inconclusive; . = no result given.
SMILES,L major viab,PolyA inh,T cruzi inh,NALP1 yeast inh,NLRP3 yeast inh,Calb FLC
COc1cccc(NC(=O)c2cc3cccc(OC)c3o/c2=N\O)c1,.,-11,-11,4,1,.
Cc1ccc(OCCCNCCO)c(Br)c1,73*,14,21,2,-1,17
COc1ccccc1NC(=S)N(CCN1CCCCCC1)Cc1cccs1,57*,1,17,2,2,0
Cc1nn(Cc2c(Cl)cccc2Cl)c(C)c1NC(=O)CCCn1nc(C)c([N+](=O)[O-])c1C,66*,2,0,18,11,-6
COc1cccc(C2/C(=C(/O)c3ccc(C)cc3)C(=O)C(=O)N2Cc2ccco2)c1 (configuration not stated),-4,-3,-3,18,18,94*
Cc1ccc(NC(=O)CSc2nnc(C)c(=O)[nH]2)cc1C,-5,4,3,-9,-12,-6
O=C(COc1ccccc1Br)Nc1ccc2c(c1)OCCCO2,.,-9,3,29,35,-4
O=C(N/N=C/c1ccc(Br)o1)c1cc([N+](=O)[O-])cc([N+](=O)[O-])c1,94*,22,34,2,10,5
Cc1cccc(Nc2ncnc3ccc(Br)cc23)c1,56*,-5,-18,8,17,15
CCN1CCC(NC(=O)Nc2ccc(F)cc2F)CC1,-10,11,19,9,2,-18
CCOc1ccc(Cl)cc1S(=O)(=O)N1CCCC1,-2,1,-12,-9,6,-1
Cc1oc2c(Cl)c(Cl)c(O)c(CN(C)C)c2c1C(=O)c1ccc(Cl)cc1,.,-19,-5,-5,18,9
COc1cccc2c1Oc1ncccc1N(C(=O)CCC(=O)NCc1ccccc1Cl)C2,.,-20,-1,15,4,64
CCOC(=O)c1c(C)n(C)c2ccc(OCC(O)CN3CCN(C)CC3)cc12 (configuration not stated),76*,10,26,-1,11,1
CCC(=O)NC(c1ccco1)c1cc(Cl)c2cccnc2c1OC (configuration not stated),.,.,.,.,-1,.
C/C=N\NC(=O)COc1cc(C)ccc1C,-6,0,-10,0,4,-5
CC(O)CNCc1ccc(-c2ccccc2)cc1 (configuration not stated),89*,0,7,16,27,2
OCCCCNCc1ccc(OCc2ccccc2Cl)cc1,97*,1,41,18,32,-5
CC1C(=O)C(C)C(c2ccc([N+](=O)[O-])cc2)NC1c1ccc([N+](=O)[O-])cc1 (configuration not stated),4,9,67*,12,-5,0
Cc1cc(C)nc(Nc2cccc(C(F)(F)F)c2)n1,.,-12,11,31,21,3
COc1ccc(Nc2cc(C)c3c(O)cccc3n2)cc1,.,-8,60*,.,1,1
OC(CNCC1CCCO1)Cn1c2ccccc2c2ccccc21 (configuration not stated),25,30,4,11,-1,-12
CC(C)c1ccc(NC(=S)NC2CCN(Cc3ccccc3)CC2)cc1,92*,-57,17,.,27,-18
O=C(Oc1c(Cl)cc(Cl)c2cccnc12)c1cccc([N+](=O)[O-])c1,70*,-71,27,16,44,104*
Cc1nc([N+](=O)[O-])cn1CC(=O)Nc1ccc([N+](=O)[O-])cc1,.,15,-2,2,13,-1
SMILES,L major viab,PolyA inh,T cruzi inh,NALP1 yeast inh,NLRP3 yeast inh,Calb FLC
CC1CCCCN1S(=O)(=O)c1ccc(C(=O)Nc2nnc(-c3ccncc3)o2)cc1 (configuration not stated),8,-6,-53,-6,10,21
O=C(CCc1ccccc1)NC(c1cccs1)c1cc(Cl)c2cccnc2c1O (configuration not stated),99*,-5,66*,19,.,?
CCOC(=O)N1CCN(CCC(=O)Nc2ccc(OC(F)(F)F)cc2)CC1,92*,8,-39,-9,5,.
O=C(NCCN1CCN(C(=O)c2cccs2)CC1)C(=O)Nc1ccc(Br)cc1,73*,-12,5,1,7,-5
Cc1ccc(-c2c[n+](CC(=O)N3c4ccccc4Sc4ccccc43)c3n2CCC3)cc1,96*,-26,42,24,33,109*
C=C(C)c1cccc(C(C)(C)NC(=O)Nc2cccnc2)c1,.,-6,-10,16,9,-4
CC(=O)c1cc2c(cc1N/C(=N/S(=O)(=O)c1ccc(C)cc1)c1ccc(Cl)cc1)OCO2,35,-22,23,16,8,?
Cc1ccc(-c2nn(C(C)(C)C)c3ncnc(NS(=O)(=O)c4ccc([N+](=O)[O-])cc4)c23)cc1,38,-3,56*,7,24,?
CCOc1cccc(/C=C/c2ccc3cccc(O)c3n2)c1O,.,-6,38,4,-8,-4
O=C(Nc1ccc(OCC(F)(F)C(F)F)c(C(F)(F)F)c1)c1ccccc1O,100*,-22,6,27,25,7
Cc1ccc(C(O)CN2C3=NCCN3c3ccccc32)cc1 (configuration not stated),96*,-5,-1,28,48,-10
CCCCn1c(N2CCC(Cc3ccccc3)CC2)nc2c1c(=O)[nH]c(=O)n2C,78*,0,37,4,7,-2
CCCCNC(=O)c1ccc(NC(=O)CC2SC(N3CCCC3)=NC2=O)cc1 (configuration not stated),.,.,.,.,16,.
COC(=O)c1ccccc1OCCCCN1CC(C)OC(C)C1 (configuration not stated),88*,-33,1,30,18,-9
CCOC(=O)/C(C#N)=C/c1cc2cc(C)c(C)cc2nc1Cl,.,-6,3,.,16,1
C[n+]1c2n(c3ccccc31)N=C(c1cc(C(C)(C)C)c(O)c(C(C)(C)C)c1)CS2,100*,-17,61*,5,11,9
CCCCC(=O)NS(=O)(=O)c1ccc(NS(C)(=O)=O)cc1,1,13,-9,15,6,-4
CCOc1ccccc1N1CCN(Cc2cccc(OC)c2OC)CC1,11,3,-4,-5,3,-11
O=c1oc2c(-c3cccc(F)c3)cc(O)cc2s1,-13,-28,10,16,20,22
CCOC(=O)c1c(NC(=O)CSc2nnc(-c3ccncc3)n2Cc2ccco2)sc(C(C)=O)c1C,-2,.,.,.,.,.
CN(C1=C(N2CCOCC2)C(=O)c2ccccc2C1=O)c1ccccc1,59*,-9,-1,28,34,9
COc1cc(OC)cc(C(=O)NCCC(=O)NCCc2ccc(OC)c(OC)c2)c1,57*,-7,-18,22,-15,-5

# Bioassay records deposited in PubChem BioAssay by several laboratories.
